From ChEMBL document CHEMBL4689842, “EUbOPEN Chemogenomics Library wave 1” (2021)

Legend:
Format in all cases: toxicity, cell-based
Fibroblast = test: Multiplex assay against human fibroblast
Method in brief: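 Cells were classed with CellPathfinder machine-learning gating, first as Hoechst high-intensity objects or normal cells, then (normal cells) as healthy, pyknosed or fragmented nuclei, and finally (pyknosed cells) as mitotic or apoptotic. Staining of live cells at seeding used Hoechst33342, BioTracker Green Microtubule Cytoskeleton Dye, MitoTracker Red and Annexin V Alexa Fluor 680, with imaging on a CQ1 microscope at 37°C and 5% CO2 after compound addition. Tubulin, mitochondrial-mass and membrane-permeability phenotypes are per cents of healthy-nucleus cells.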

HEK-293T = test: Incucyte cell viability with HEK293T; settings: human, 10 µM, compound concentration 10 uM; note: filed as whole numbers so only -1 and 0 and 1 occur
U2OS = test: Incucyte cell viability with U2OS; settings: human, 10 µM, compound concentration 10 uM; note: filed as whole numbers so only -1 and 0 and 1 occur
[1] = 12 h, 1 µM, compound concentration 1 uM, replicate 1
[2] = 12 h, 1 µM, compound concentration 1 uM, replicate 2
[3] = 12 h, 10 µM, compound concentration 10 uM, replicate 1
[4] = 12 h, 10 µM, compound concentration 10 uM, replicate 2
[5] = 24 h, 1 µM, compound concentration 1 uM, replicate 1
[6] = 24 h, 1 µM, compound concentration 1 uM, replicate 2
[7] = 24 h, 10 µM, compound concentration 10 uM, replicate 1
[8] = 24 h, 10 µM, compound concentration 10 uM, replicate 2
[9] = 48 h, 1 µM, compound concentration 1 uM, replicate 1
[10] = 48 h, 1 µM, compound concentration 1 uM, replicate 2
[11] = 48 h, 10 µM, compound concentration 10 uM, replicate 1
[12] = 48 h, 10 µM, compound concentration 10 uM, replicate 2
[13] = 0 h, replicate number 1, timepoint 0 hours
[14] = 12 h, replicate number 1, timepoint 12 hours
[15] = 18 h, replicate number 1, timepoint 18 hours
[16] = 24 h, replicate number 1, timepoint 24 hours

What does the source list for `CCc1cc2c(cc1CC)CC(NC[C@H](O)c1ccc(O)c3[nH]c(=O)ccc13)C2` [INDACATEROL]?
Population Apoptotic (%) (Fibroblast; [1]): 57%; Population Fragmented Nuclei (%) (Fibroblast; [1]): 22%; Population Healthy Nuclei (%) (Fibroblast; [1]): 53%; Population Hoechst High Intensity Objects (%) (Fibroblast; [1]): 9%; Population Membrane Permeable-Phenotype (%) (Fibroblast; [1]): 21%; Population Mitochondria Different-Phenotype (%) (Fibroblast; [1]): 10%; Population Mitotic Cells (%) (Fibroblast; [1]): 42%; Population Normal (%) (Fibroblast; [1]): 90%; Population Pyknosed Nuclei (%) (Fibroblast; [1]): 23%; Population Tubulin-Different-Phenotype (%) (Fibroblast; [1]): 35%; Total Cell Count (Fibroblast; [1]): 187; Population Apoptotic (%) (Fibroblast; [2]): 33%; Population Fragmented Nuclei (%) (Fibroblast; [2]): 3%; Population Healthy Nuclei (%) (Fibroblast; [2]): 92%; Population Hoechst High Intensity Objects (%) (Fibroblast; [2]): 7%; Population Membrane Permeable-Phenotype (%) (Fibroblast; [2]): 1%; Population Mitochondria Different-Phenotype (%) (Fibroblast; [2]): 11%; Population Mitotic Cells (%) (Fibroblast; [2]): 66%; Population Normal (%) (Fibroblast; [2]): 92%; Population Pyknosed Nuclei (%) (Fibroblast; [2]): 4%; Population Tubulin-Different-Phenotype (%) (Fibroblast; [2]): 14%; Total Cell Count (Fibroblast; [2]): 71; Population Apoptotic (%) (Fibroblast; [3]): 71%; Population Fragmented Nuclei (%) (Fibroblast; [3]): 35%; Population Healthy Nuclei (%) (Fibroblast; [3]): 45%; Population Hoechst High Intensity Objects (%) (Fibroblast; [3]): 22%; Population Membrane Permeable-Phenotype (%) (Fibroblast; [3]): 1%; Population Mitochondria Different-Phenotype (%) (Fibroblast; [3]): 43%; Population Mitotic Cells (%) (Fibroblast; [3]): 28%; Population Normal (%) (Fibroblast; [3]): 77%; Population Pyknosed Nuclei (%) (Fibroblast; [3]): 19%; Population Tubulin-Different-Phenotype (%) (Fibroblast; [3]): 74%; Total Cell Count (Fibroblast; [3]): 230; Population Apoptotic (%) (Fibroblast; [4]): 68%; Population Fragmented Nuclei (%) (Fibroblast; [4]): 15%; Population Healthy Nuclei (%) (Fibroblast; [4]): 64%; Population Hoechst High Intensity Objects (%) (Fibroblast; [4]): 6%; Population Membrane Permeable-Phenotype (%) (Fibroblast; [4]): 23%; Population Mitochondria Different-Phenotype (%) (Fibroblast; [4]): 98%; Population Mitotic Cells (%) (Fibroblast; [4]): 31%; Population Normal (%) (Fibroblast; [4]): 93%; Population Tubulin-Different-Phenotype (%) (Fibroblast; [4]): 88%; Total Cell Count (Fibroblast; [4]): 71; Population Apoptotic (%) (Fibroblast; [5]): 69%; Population Fragmented Nuclei (%) (Fibroblast; [5]): 23%; Population Healthy Nuclei (%) (Fibroblast; [5]): 62%; Population Hoechst High Intensity Objects (%) (Fibroblast; [5]): 10%; Population Membrane Permeable-Phenotype (%) (Fibroblast; [5]): 18%; Population Mitochondria Different-Phenotype (%) (Fibroblast; [5]): 5%; Population Mitotic Cells (%) (Fibroblast; [5]): 30%; Population Normal (%) (Fibroblast; [5]): 89%; Population Pyknosed Nuclei (%) (Fibroblast; [5]): 13%; Population Tubulin-Different-Phenotype (%) (Fibroblast; [5]): 36%; Total Cell Count (Fibroblast; [5]): 184; Population Apoptotic (%) (Fibroblast; [6]): 14%; Population Fragmented Nuclei (%) (Fibroblast; [6]): 4%; Population Healthy Nuclei (%) (Fibroblast; [6]): 86%; Population Hoechst High Intensity Objects (%) (Fibroblast; [6]): 3%; Population Membrane Permeable-Phenotype (%) (Fibroblast; [6]): 0%; Population Mitochondria Different-Phenotype (%) (Fibroblast; [6]): 10%; Population Mitotic Cells (%) (Fibroblast; [6]): 85%; Population Normal (%) (Fibroblast; [6]): 96%; Population Pyknosed Nuclei (%) (Fibroblast; [6]): 9%; Population Tubulin-Different-Phenotype (%) (Fibroblast; [6]): 12%; Total Cell Count (Fibroblast; [6]): 73; Population Apoptotic (%) (Fibroblast; [7]): 71%; Population Fragmented Nuclei (%) (Fibroblast; [7]): 30%; Population Healthy Nuclei (%) (Fibroblast; [7]): 49%; Population Hoechst High Intensity Objects (%) (Fibroblast; [7]): 33%; Population Membrane Permeable-Phenotype (%) (Fibroblast; [7]): 5%; Population Mitochondria Different-Phenotype (%) (Fibroblast; [7]): 55%; Population Mitotic Cells (%) (Fibroblast; [7]): 28%; Population Normal (%) (Fibroblast; [7]): 66%; Population Pyknosed Nuclei (%) (Fibroblast; [7]): 19%; Population Tubulin-Different-Phenotype (%) (Fibroblast; [7]): 77%; Total Cell Count (Fibroblast; [7]): 243; Population Apoptotic (%) (Fibroblast; [8]): 89%; Population Fragmented Nuclei (%) (Fibroblast; [8]): 11%; Population Healthy Nuclei (%) (Fibroblast; [8]): 67%; Population Hoechst High Intensity Objects (%) (Fibroblast; [8]): 6%; Population Membrane Permeable-Phenotype (%) (Fibroblast; [8]): 59%; Population Mitochondria Different-Phenotype (%) (Fibroblast; [8]): 100%; Population Mitotic Cells (%) (Fibroblast; [8]): 10%; Population Normal (%) (Fibroblast; [8]): 93%; Population Pyknosed Nuclei (%) (Fibroblast; [8]): 20%; Population Tubulin-Different-Phenotype (%) (Fibroblast; [8]): 86%; Total Cell Count (Fibroblast; [8]): 78; Population Apoptotic (%) (Fibroblast; [9]): 30%; Population Fragmented Nuclei (%) (Fibroblast; [9]): 29%; Population Healthy Nuclei (%) (Fibroblast; [9]): 64%; Population Hoechst High Intensity Objects (%) (Fibroblast; [9]): 10%; Population Membrane Permeable-Phenotype (%) (Fibroblast; [9]): 20%; Population Mitochondria Different-Phenotype (%) (Fibroblast; [9]): 0%; Population Mitotic Cells (%) (Fibroblast; [9]): 69%; Population Normal (%) (Fibroblast; [9]): 89%; Population Pyknosed Nuclei (%) (Fibroblast; [9]): 6%; Population Tubulin-Different-Phenotype (%) (Fibroblast; [9]): 20%; Total Cell Count (Fibroblast; [9]): 222; Population Apoptotic (%) (Fibroblast; [10]): 100%; Population Fragmented Nuclei (%) (Fibroblast; [10]): 37%; Population Healthy Nuclei (%) (Fibroblast; [10]): 60%; Population Hoechst High Intensity Objects (%) (Fibroblast; [10]): 15%; Population Membrane Permeable-Phenotype (%) (Fibroblast; [10]): 7%; Population Mitochondria Different-Phenotype (%) (Fibroblast; [10]): 4%; Population Mitotic Cells (%) (Fibroblast; [10]): 0%; Population Normal (%) (Fibroblast; [10]): 84%; Population Pyknosed Nuclei (%) (Fibroblast; [10]): 1%; Population Tubulin-Different-Phenotype (%) (Fibroblast; [10]): 35%; Total Cell Count (Fibroblast; [10]): 82; Population Apoptotic (%) (Fibroblast; [11]): 70%; Population Fragmented Nuclei (%) (Fibroblast; [11]): 38%; Population Healthy Nuclei (%) (Fibroblast; [11]): 46%; Population Hoechst High Intensity Objects (%) (Fibroblast; [11]): 51%; Population Membrane Permeable-Phenotype (%) (Fibroblast; [11]): 1%; Population Mitochondria Different-Phenotype (%) (Fibroblast; [11]): 54%; Population Mitotic Cells (%) (Fibroblast; [11]): 29%; Population Normal (%) (Fibroblast; [11]): 48%; Population Pyknosed Nuclei (%) (Fibroblast; [11]): 14%; Population Tubulin-Different-Phenotype (%) (Fibroblast; [11]): 67%; Total Cell Count (Fibroblast; [11]): 237; Population Apoptotic (%) (Fibroblast; [12]): 66%; Population Fragmented Nuclei (%) (Fibroblast; [12]): 52%; Population Healthy Nuclei (%) (Fibroblast; [12]): 44%; Population Hoechst High Intensity Objects (%) (Fibroblast; [12]): 37%; Population Membrane Permeable-Phenotype (%) (Fibroblast; [12]): 0%; Population Mitochondria Different-Phenotype (%) (Fibroblast; [12]): 28%; Population Mitotic Cells (%) (Fibroblast; [12]): 33%; Population Normal (%) (Fibroblast; [12]): 62%; Population Pyknosed Nuclei (%) (Fibroblast; [12]): 3%; Population Tubulin-Different-Phenotype (%) (Fibroblast; [12]): 61%; Total Cell Count (Fibroblast; [12]): 465; Growth Rate (HEK-293T; [13]): 0; Growth Rate (HEK-293T; 6 h, replicate number 1, timepoint 6 hours): 0; Growth Rate (HEK-293T; [14]): 0; Growth Rate (HEK-293T; [15]): 0; Growth Rate (HEK-293T; [16]): 0; Growth Rate (U2OS; [13]): 1; Growth Rate (U2OS; 6 h, replicate number 2, timepoint 6 hours): 1; Growth Rate (U2OS; [14]): 1; Growth Rate (U2OS; 12 h, replicate number 2, timepoint 12 hours): 0; Growth Rate (U2OS; [15]): 0; Growth Rate (U2OS; [16]): 0
